Test results as given in ChEMBL document CHEMBL3751740, “New MKLP-2 inhibitors in the paprotrain series: Design, synthesis and biological evaluations” (Bioorg Med Chem, 2016).

What was measured:
[1] = molecular target: Centromere-associated protein E (Homo sapiens) (UniProt Q02224); assay: Inhibition of porcine brain microtubule-stimulated human recombinant GST-tagged CENP-E ATPase activity at 15 uM by microplate reader in presence of Mg2+ ATP relative to control
In short: (§1)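 Each kinesin motor domain was tested against MT-stimulated ATPase at 22 °C in triplicate, with compounds at 15 µM. Buffer was 7.5 mM PIPES-NaOH pH 7.0 with MgCl2, Taxol, ELIPA reagents and 1.25 mg/mL MTs. Reactions were started with 1 mM Mg2+ATP and read kinetically at 360 nm. Monastrol and AMP-PNP (1 mM) were the controls.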

[2] = molecular target: T1, Kinesin-like protein KIFC3 (Homo sapiens) (UniProt Q9BVG8); assay: Inhibition of porcine brain microtubule-stimulated human recombinant GST-tagged KIFC3 ATPase activity at 15 uM by microplate reader in presence of Mg2+ ATP relative to control; in short: as §1
T1 sequence (whole entry): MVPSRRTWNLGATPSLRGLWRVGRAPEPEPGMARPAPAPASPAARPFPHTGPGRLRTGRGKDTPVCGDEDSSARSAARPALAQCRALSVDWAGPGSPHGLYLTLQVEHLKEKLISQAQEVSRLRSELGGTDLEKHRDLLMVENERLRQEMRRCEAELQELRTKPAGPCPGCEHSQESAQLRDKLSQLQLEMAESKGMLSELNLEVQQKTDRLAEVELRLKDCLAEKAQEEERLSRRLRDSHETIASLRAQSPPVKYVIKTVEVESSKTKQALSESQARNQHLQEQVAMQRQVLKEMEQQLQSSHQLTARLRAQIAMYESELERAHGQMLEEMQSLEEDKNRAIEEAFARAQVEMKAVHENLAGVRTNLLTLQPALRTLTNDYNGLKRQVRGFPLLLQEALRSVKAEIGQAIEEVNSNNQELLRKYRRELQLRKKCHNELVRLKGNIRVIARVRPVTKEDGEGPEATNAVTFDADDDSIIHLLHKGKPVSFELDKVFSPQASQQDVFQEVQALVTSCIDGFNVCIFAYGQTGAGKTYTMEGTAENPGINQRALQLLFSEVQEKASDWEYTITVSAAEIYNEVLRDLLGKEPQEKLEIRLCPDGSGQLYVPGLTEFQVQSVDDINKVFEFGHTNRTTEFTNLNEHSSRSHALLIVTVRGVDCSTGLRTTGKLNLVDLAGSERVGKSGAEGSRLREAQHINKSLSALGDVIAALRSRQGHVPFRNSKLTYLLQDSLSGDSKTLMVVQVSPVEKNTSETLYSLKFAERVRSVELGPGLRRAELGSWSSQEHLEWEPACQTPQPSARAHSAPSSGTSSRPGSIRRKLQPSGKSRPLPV

[3] = molecular target: T2, Kinesin-like protein KIF3C (Homo sapiens) (UniProt O14782); assay: Inhibition of porcine brain microtubule-stimulated human recombinant GST-tagged KIF3C ATPase activity at 15 uM by microplate reader in presence of Mg2+ ATP relative to control; in short: as §1
T2 sequence (whole entry): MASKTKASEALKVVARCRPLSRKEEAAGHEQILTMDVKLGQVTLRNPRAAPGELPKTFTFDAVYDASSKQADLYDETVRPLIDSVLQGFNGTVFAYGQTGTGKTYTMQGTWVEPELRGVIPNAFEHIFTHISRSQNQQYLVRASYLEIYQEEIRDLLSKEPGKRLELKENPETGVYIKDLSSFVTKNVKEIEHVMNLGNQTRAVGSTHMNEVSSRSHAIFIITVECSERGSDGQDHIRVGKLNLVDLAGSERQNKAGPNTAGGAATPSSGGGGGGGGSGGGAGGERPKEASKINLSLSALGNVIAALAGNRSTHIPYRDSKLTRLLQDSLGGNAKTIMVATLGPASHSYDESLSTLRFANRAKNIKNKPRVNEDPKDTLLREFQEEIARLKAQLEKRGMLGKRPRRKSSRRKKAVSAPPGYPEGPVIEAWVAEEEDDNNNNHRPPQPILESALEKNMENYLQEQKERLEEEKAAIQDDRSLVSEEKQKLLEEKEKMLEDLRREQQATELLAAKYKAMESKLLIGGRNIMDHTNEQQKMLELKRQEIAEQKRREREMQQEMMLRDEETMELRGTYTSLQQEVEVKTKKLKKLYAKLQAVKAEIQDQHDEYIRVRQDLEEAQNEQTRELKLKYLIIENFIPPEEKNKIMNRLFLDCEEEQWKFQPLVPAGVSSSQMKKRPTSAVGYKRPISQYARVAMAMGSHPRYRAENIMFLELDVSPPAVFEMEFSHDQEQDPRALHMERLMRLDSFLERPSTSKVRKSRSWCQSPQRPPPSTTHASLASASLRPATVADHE

[4] = molecular target: T3, Kinesin-1 heavy chain (Homo sapiens) (UniProt P33176); assay: Inhibition of porcine brain microtubule-stimulated human recombinant GST-tagged Kif5B ATPase activity at 15 uM by microplate reader in presence of Mg2+ ATP relative to control; in short: as §1
T3 sequence (whole entry): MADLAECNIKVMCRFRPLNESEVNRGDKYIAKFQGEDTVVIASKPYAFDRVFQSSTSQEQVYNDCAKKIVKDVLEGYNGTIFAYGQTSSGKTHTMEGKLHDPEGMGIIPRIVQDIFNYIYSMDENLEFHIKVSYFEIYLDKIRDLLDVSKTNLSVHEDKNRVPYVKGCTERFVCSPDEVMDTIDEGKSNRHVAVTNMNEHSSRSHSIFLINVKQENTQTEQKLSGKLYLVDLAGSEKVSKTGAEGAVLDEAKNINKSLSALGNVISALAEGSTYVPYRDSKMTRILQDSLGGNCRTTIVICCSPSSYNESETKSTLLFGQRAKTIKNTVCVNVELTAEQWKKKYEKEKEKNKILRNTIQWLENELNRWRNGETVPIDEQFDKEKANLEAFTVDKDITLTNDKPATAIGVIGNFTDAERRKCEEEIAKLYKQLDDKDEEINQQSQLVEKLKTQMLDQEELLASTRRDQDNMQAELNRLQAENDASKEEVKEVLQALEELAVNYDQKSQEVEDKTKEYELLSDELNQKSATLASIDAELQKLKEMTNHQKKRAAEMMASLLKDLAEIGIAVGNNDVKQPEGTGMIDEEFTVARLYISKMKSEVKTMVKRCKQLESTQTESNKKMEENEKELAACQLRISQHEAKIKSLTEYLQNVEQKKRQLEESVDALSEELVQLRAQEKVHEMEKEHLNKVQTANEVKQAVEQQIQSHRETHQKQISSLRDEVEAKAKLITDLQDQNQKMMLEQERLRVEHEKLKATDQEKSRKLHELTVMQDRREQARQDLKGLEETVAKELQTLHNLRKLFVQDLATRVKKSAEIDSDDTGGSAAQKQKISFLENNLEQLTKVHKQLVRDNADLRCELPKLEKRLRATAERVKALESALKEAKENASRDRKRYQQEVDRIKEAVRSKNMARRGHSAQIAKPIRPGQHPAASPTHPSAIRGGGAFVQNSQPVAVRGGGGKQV

Measured: inhibition

Chain of Centromere-associated protein E (Homo sapiens) (Q02224 whole entry, the tested form may be a part): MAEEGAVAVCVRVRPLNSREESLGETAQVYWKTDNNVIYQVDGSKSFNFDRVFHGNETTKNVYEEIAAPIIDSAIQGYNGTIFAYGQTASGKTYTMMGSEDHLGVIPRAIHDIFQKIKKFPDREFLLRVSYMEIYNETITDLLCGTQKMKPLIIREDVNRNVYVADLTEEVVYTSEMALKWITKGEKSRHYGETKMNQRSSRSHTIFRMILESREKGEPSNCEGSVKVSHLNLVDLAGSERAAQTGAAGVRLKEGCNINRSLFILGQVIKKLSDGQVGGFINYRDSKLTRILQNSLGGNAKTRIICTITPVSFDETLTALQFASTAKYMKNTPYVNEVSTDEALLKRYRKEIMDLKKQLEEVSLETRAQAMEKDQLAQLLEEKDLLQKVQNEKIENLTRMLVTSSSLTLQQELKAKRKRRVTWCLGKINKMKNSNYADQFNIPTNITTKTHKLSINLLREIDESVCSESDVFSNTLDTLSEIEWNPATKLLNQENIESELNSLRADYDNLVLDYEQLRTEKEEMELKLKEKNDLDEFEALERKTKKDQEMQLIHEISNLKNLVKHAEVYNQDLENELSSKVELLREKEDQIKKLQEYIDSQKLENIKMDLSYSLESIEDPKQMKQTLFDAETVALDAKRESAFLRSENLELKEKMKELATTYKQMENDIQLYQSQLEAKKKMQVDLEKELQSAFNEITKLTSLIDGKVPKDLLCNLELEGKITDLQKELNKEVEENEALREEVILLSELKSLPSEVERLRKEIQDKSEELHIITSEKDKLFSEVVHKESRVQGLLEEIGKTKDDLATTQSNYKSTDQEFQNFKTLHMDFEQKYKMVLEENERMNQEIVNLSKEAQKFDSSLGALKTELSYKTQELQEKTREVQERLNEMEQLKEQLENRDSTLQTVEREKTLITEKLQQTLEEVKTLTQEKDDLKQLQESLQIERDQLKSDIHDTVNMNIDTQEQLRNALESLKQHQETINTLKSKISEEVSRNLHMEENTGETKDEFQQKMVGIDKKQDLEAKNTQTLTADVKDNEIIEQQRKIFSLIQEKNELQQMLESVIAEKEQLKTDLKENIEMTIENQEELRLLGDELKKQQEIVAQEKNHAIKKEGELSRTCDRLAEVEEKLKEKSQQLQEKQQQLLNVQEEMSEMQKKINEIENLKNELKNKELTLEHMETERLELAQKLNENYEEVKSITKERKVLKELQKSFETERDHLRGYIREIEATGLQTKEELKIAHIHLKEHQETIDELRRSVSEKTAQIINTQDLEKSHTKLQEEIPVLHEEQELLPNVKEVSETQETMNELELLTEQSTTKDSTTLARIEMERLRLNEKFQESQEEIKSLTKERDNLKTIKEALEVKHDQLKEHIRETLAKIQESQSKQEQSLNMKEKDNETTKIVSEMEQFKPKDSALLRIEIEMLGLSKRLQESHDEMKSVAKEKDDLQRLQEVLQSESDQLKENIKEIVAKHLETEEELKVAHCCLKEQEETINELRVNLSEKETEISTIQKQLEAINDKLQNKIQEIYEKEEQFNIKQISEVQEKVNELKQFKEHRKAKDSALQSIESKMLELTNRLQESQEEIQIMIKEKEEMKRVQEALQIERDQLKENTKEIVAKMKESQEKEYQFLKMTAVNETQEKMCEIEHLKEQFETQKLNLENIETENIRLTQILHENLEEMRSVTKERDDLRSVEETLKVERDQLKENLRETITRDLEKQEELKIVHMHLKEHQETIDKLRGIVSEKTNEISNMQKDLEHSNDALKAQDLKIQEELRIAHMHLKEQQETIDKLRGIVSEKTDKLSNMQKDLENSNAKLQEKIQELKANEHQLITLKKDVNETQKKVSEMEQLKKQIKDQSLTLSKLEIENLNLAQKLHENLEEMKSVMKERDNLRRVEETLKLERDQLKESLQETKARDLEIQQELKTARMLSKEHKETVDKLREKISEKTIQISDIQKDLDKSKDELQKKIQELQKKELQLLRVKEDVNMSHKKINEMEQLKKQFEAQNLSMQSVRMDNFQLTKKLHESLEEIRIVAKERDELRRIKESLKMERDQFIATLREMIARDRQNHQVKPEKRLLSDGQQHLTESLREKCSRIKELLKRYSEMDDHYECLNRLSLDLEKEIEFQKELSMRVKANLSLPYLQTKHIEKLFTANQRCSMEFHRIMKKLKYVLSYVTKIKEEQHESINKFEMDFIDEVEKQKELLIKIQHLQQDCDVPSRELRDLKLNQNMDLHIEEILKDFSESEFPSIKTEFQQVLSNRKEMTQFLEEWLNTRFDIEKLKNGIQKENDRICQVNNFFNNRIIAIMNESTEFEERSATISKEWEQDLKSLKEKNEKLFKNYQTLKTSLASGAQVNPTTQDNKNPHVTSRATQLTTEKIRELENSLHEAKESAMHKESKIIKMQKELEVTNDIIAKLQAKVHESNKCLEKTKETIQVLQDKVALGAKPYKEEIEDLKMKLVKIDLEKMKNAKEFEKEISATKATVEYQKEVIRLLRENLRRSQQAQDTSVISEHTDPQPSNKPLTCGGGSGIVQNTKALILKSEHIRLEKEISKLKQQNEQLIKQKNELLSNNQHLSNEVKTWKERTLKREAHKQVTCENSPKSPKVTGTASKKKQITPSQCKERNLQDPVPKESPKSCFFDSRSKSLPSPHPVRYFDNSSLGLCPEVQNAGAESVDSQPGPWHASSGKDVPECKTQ

N#C/C(=C\c1ccc2c(c1)OCO2)c1c[nH]c2ccccc12
< 20%: all assays above

N#C/C(=C\c1cccnc1)c1c[nH]c2ccc(OCc3ccccc3)cc12
< 20%: all assays above

COc1ccc2c(/C(C#N)=C/c3cccnc3)c[nH]c2c1
< 20%: all assays above

CCOC(=O)C1=C(C)NC(=S)NC1c1cccc(O)c1 (centres undefined)
< 20%: all assays above

COc1cccc2[nH]cc(/C(C#N)=C/c3cccnc3)c12
< 20%: all assays above

COc1ccc2[nH]cc(/C(C#N)=C/c3cccnc3)c2c1
< 20%: all assays above
